Measurements from ChEMBL document CHEMBL2434932, “Design, synthesis and biological evaluation of a novel class of potent TGR5 agonists based on a 4-phenyl pyridine scaffold” (Eur J Med Chem, 2013).
The source made the active and inactive calls. The rule behind the calls is not given here.

Experiments:
[1] = molecular target: T1, G-protein coupled bile acid receptor 1 (Mus musculus) (UniProt Q80SS6); test: Agonist activity at mouse TGR5 expressed in HEK293 cells assessed CRE-induced luciferase activity after 5.5 hrs by reporter gene assay relative to control; assay type: functional, cell-based; parameters: concentration or dose not given beside the values
T1 sequence (whole entry): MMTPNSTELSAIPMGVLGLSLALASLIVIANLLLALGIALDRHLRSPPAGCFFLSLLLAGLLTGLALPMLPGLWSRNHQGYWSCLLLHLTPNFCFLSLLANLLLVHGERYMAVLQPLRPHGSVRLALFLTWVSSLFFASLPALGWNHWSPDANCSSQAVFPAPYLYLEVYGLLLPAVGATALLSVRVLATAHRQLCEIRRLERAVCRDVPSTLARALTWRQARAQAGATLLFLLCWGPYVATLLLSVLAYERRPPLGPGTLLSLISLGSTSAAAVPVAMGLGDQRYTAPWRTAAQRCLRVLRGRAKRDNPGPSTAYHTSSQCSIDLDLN
In short: (§1)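 HEK293 cells were stably transfected with a human or mouse TGR5 expression plasmid plus a CRE-driven luciferase reporter (pGL4.29). Cells were seeded and incubated overnight in DMEM with 10% FBS at 37 °C in 5% CO2, then exposed in fresh medium to a range of test concentrations. Luciferase read-out. Max effect % was scaled from DMSO vehicle (0%) to the INT-777 reference (100%). EC50 was taken from at least two independent experiments at eight concentrations each, mean ± SD.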

[2] = molecular target: T2, G-protein coupled bile acid receptor 1 (Mus musculus, UniProt Q80SS6); test: Agonist activity at mouse TGR5 expressed in HEK293 cells assessed CRE-induced luciferase activity after 5.5 hrs by reporter gene assay; assay type: functional, cell-based
T2 sequence (Q80SS6 whole entry): T1 sequence (whole entry)
In short: as §1, with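 “read-out.” for “read-out. Max effect % was scaled from DMSO vehicle (0%) to the INT-777 reference (100%).”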

[3] = molecular target: T3, G-protein coupled bile acid receptor 1 (Homo sapiens, UniProt Q8TDU6); test: Agonist activity at human TGR5 expressed in HEK293 cells assessed CRE-induced luciferase activity after 5.5 hrs by reporter gene assay; assay type: functional, cell-based
T3 sequence (Q8TDU6 whole entry): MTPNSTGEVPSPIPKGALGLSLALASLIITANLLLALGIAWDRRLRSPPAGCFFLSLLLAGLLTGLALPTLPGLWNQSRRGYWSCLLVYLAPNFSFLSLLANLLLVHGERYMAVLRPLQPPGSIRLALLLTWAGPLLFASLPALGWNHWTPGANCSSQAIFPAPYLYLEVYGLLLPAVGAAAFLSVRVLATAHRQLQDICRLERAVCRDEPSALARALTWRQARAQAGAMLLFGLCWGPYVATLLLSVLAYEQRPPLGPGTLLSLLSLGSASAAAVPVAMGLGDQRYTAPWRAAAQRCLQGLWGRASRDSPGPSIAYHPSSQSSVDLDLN

[4] = molecular target: T4, G-protein coupled bile acid receptor 1 (Homo sapiens) (UniProt Q8TDU6); test: Agonist activity at human TGR5 expressed in HEK293 cells assessed CRE-induced luciferase activity at 10 uM after 5.5 hrs by reporter gene assay; assay type: functional, cell-based
T4 sequence (whole entry): T3 sequence (Q8TDU6 whole entry)

[5] = Half life in Sprague-Dawley rat at 5 mg/kg, po; assay type: ADME, organism-based; parameters: dose 5 mg/kg, route oral; conditions: in vivo
In short: (§2)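 Male SD rats, n = 6 per group, dosed orally at 5 mg/kg as a 0.25% CMC-Na formulation. PK parameters were derived by non-compartmental analysis and are reported as mean ± SD.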

[6] = Clearance in Sprague-Dawley rat at 5 mg/kg, po; assay type: ADME, organism-based; parameters: dose 5 mg/kg, route oral; conditions: in vivo; in short: as §2
[7] = MRT (0 to infinity) in Sprague-Dawley rat at 5 mg/kg, po; assay type: ADME, organism-based; parameters: dose 5 mg/kg, route oral; conditions: in vivo; in short: as §2
[8] = MRT (0 to t) in Sprague-Dawley rat at 5 mg/kg, po; assay type: ADME, organism-based; parameters: dose 5 mg/kg, route oral; conditions: in vivo; in short: as §2
[9] = AUC (0 to infinity) in Sprague-Dawley rat at 5 mg/kg, po; assay type: ADME, organism-based; parameters: dose 5 mg/kg, route oral, time infinity; conditions: plasma; in short: as §2
[10] = AUC (0 to t) in Sprague-Dawley rat at 5 mg/kg, po; assay type: ADME, organism-based; parameters: dose 5 mg/kg, route oral; conditions: plasma; in short: as §2
[11] = Cmax in Sprague-Dawley rat at 5 mg/kg, po; assay type: ADME, organism-based; parameters: dose 5 mg/kg, route oral; conditions: in vivo; in short: as §2
[12] = Tmax in Sprague-Dawley rat at 5 mg/kg, po; assay type: ADME, organism-based; parameters: dose 5 mg/kg, route oral; conditions: in vivo; in short: as §2
[13] = test system: Mus musculus; test: Antidiabetic activity in oral glucose loaded ICR mouse assessed as reduction of blood glucose AUC (0 to 120 mins) at 50 mg/kg, po; assay type: functional, organism-based; parameters: dose 50 mg/kg
In short: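 Male ICR mice were fasted overnight and dosed orally at 50 mg/kg in 0.25% CMC vehicle (n = 7–8 per group), 30 min before an oral glucose load of 4 g/kg. Tail-clip blood glucose was measured before dosing and at 0, 15, 30, 60 and 120 min after the load. AUC0–120 min was calculated by the trapezoidal rule using each animal's 0-min glucose as its baseline.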

[14] = test system: Mus musculus; test: Toxicity in oral glucose loaded ICR mouse assessed as effect on size of the gallbladder at 50 mg/kg, po; assay type: organism-based; parameters: dose 50 mg/kg, route oral; conditions: in vivo
In short: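 Male ICR mice from the OGTT (oral dose 50 mg/kg in 0.25% CMC, n = 7–8 per group) were re-fed for 2 h after the test. The gallbladders were then ligated and removed. Gallbladder size was measured by vernier caliper. Bile weight was taken as the gross weight of gallbladder with bile minus the net gallbladder weight.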

Compound	Activity [1]	EC50 [2]	EC50 [3]	further results
O=C(c1ccco1)N(Cc1cc(C(F)(F)F)cc(C(F)(F)F)c1)Cc1cnccc1-c1ccccc1F			500 nM	
O=C1COc2nccc(-c3ccccc3F)c2CN1Cc1cc(C(F)(F)F)cc(C(F)(F)F)c1	130%			
CC(=O)N(Cc1cc(C(F)(F)F)cc(C(F)(F)F)c1)Cc1cnccc1-c1ccccc1			910 nM	
O=C(c1ccc(Cl)cc1)N(Cc1cc(C(F)(F)F)cc(C(F)(F)F)c1)Cc1cnccc1-c1ccccc1			7430 nM	
FC(F)(F)c1cc(CNCc2cnccc2-c2ccccc2)cc(C(F)(F)F)c1			580 nM	
CCCN(Cc1cnccc1-c1ccccc1F)C(C#N)c1cc(C(F)(F)F)cc(C(F)(F)F)c1 (racemic)			466 nM	
O=S(=O)(NCc1c(-c2ccccc2F)ccnc1Cl)c1cc(C(F)(F)F)cc(C(F)(F)F)c1			406 nM	
Fc1ccccc1-c1ccncc1CNCc1cc(C(F)(F)F)cc(C(F)(F)F)c1			458 nM	
O=S(=O)(NCc1c(-c2ccccc2F)ccnc1-c1ccccc1)c1cc(C(F)(F)F)cc(C(F)(F)F)c1				Activity [4]: 18%
CCC(c1cc(C(F)(F)F)cc(C(F)(F)F)c1)N(Cc1cnccc1-c1ccccc1)C(=O)c1ccco1 (racemic)			1230 nM	
NCc1cnccc1-c1ccccc1F				Activity [4]: 1%
O=C(c1ccncc1)N(Cc1cc(C(F)(F)F)cc(C(F)(F)F)c1)Cc1cnccc1-c1ccccc1			4080 nM	
O=C(C1CCCCC1)N(Cc1cc(C(F)(F)F)cc(C(F)(F)F)c1)Cc1cnccc1-c1ccccc1				Activity [4]: 19%
O=C(O)C(NCc1cnccc1-c1ccccc1F)c1cc(C(F)(F)F)cc(C(F)(F)F)c1 (stereo unspecified)				Activity [4]: 16%
COC(=O)C(NCc1cnccc1-c1ccccc1F)c1cc(C(F)(F)F)cc(C(F)(F)F)c1 (stereo unspecified)			440 nM	
CCOc1nccc(-c2ccccc2F)c1CNS(=O)(=O)c1cc(C(F)(F)F)cc(C(F)(F)F)c1				Activity [4]: 18%
O=C(c1ccco1)N(Cc1cc(C(F)(F)F)cc(C(F)(F)F)c1)Cc1cnccc1-c1ccccc1			470 nM	
CCC(=O)N(Cc1cc(C(F)(F)F)cc(C(F)(F)F)c1)Cc1cnccc1-c1ccccc1			1270 nM	
CC[C@H]1[C@@H](O)[C@@H]2[C@H](C[C@H](O)[C@]3(C)[C@@H]([C@H](C)C[C@H](C)C(=O)O)CC[C@@H]23)[C@@]2(C)CC[C@@H](O)C[C@@H]12	100%			
N#CC(c1cc(C(F)(F)F)cc(C(F)(F)F)c1)N(Cc1ccco1)Cc1cnccc1-c1ccccc1F (racemic)			892 nM	
O=C(NCc1cnccc1-c1ccccc1F)c1cc(C(F)(F)F)cc(C(F)(F)F)c1				Activity [4]: 46%
O=S(=O)(c1cc(C(F)(F)F)cc(C(F)(F)F)c1)N(Cc1ccccc1)Cc1cnccc1-c1ccccc1F			2100 nM	

Continued, in another order:

Activity [1]	EC50 [2]	EC50 [3]	Compound	further results
123%	550 nM	62 nM	O=S(=O)(NCc1cnccc1-c1c(F)cccc1F)c1cc(C(F)(F)F)cc(C(F)(F)F)c1	
		320 nM	O=C(c1ccoc1)N(Cc1cc(C(F)(F)F)cc(C(F)(F)F)c1)Cc1cnccc1-c1ccccc1	
139%	910 nM	32 nM	O=C(c1ccco1)N(Cc1cnccc1-c1ccccc1F)S(=O)(=O)c1cc(C(F)(F)F)cc(C(F)(F)F)c1	
		350 nM	O=C(c1ccccc1)N(Cc1cc(C(F)(F)F)cc(C(F)(F)F)c1)Cc1cnccc1-c1ccccc1	
119%	1180 nM	310 nM	CC(c1cc(C(F)(F)F)cc(C(F)(F)F)c1)N(Cc1cnccc1-c1ccccc1)C(=O)c1ccco1 (racemic)	
127%	300 nM	260 nM	O=C(c1cccs1)N(Cc1cc(C(F)(F)F)cc(C(F)(F)F)c1)Cc1cnccc1-c1ccccc1	
111%	230 nM	120 nM	O=C(c1ccsc1)N(Cc1cc(C(F)(F)F)cc(C(F)(F)F)c1)Cc1cnccc1-c1ccccc1	
120%	370 nM	61 nM	N#CC(NCc1cnccc1-c1ccccc1)c1cc(C(F)(F)F)cc(C(F)(F)F)c1 (racemic)	
117%	2040 nM	204 nM	CC(NCc1cnccc1-c1ccccc1F)c1cc(C(F)(F)F)cc(C(F)(F)F)c1 (racemic)	
148%	820 nM	63 nM	O=S(=O)(NCc1cnccc1-c1ccccc1F)c1cc(C(F)(F)F)cc(C(F)(F)F)c1	
146%	1090 nM	53 nM	O=C(c1ccsc1)N(Cc1cnccc1-c1ccccc1F)S(=O)(=O)c1cc(C(F)(F)F)cc(C(F)(F)F)c1	
		384 nM	CCC(NCc1cnccc1-c1ccccc1F)c1cc(C(F)(F)F)cc(C(F)(F)F)c1 (racemic)	
123%	100 nM	51 nM	N#CC(NCc1cnccc1-c1c(F)cccc1F)c1cc(C(F)(F)F)cc(C(F)(F)F)c1 (racemic)	
121%	150 nM	35 nM	N#CC(NCc1cnccc1-c1ccccc1F)c1cc(C(F)(F)F)cc(C(F)(F)F)c1 (racemic)	half-life [5]: 2.3 h; CL/F [6]: 1520 mL/min/kg; MRT inf [7]: 3.6 h; MRT last [8]: 2.6 h; AUC(0-inf) [9]: 55 ng·h/mL; AUC(0-t) [10]: 49.1 ng·h/mL; Cmax [11]: 16.3 ng/mL; Tmax [12]: 1.9 h; Activity [13]: inactive; Activity [14]: Non-toxic
144%	850 nM	31 nM	O=C(c1ccccc1)N(Cc1cnccc1-c1ccccc1F)S(=O)(=O)c1cc(C(F)(F)F)cc(C(F)(F)F)c1	
